# From ChEMBL document CHEMBL1154956, “Stereospecific synthesis of oximes and oxime ethers of 3-azabicycles: A SAR study towards antimicrobial agents” (2010)
# Key:
# Format in all cases: functional
# [1] = system: Bacillus subtilis; test: Antibacterial activity against Bacillus subtilis by NCCLS broth microdilution method
# [2] = system: Staphylococcus aureus; test: Antibacterial activity against Staphylococcus aureus by NCCLS broth microdilution method
# [3] = system: Klebsiella pneumoniae; test: Antibacterial activity against Klebsiella pneumoniae by NCCLS broth microdilution method
# [4] = system: Pseudomonas aeruginosa; test: Antibacterial activity against Pseudomonas aeruginosa by NCCLS broth microdilution method
# [5] = system: Candida albicans; test: Antifungal activity against Candida albicans by NCCLS broth microdilution method
# Method in brief: (§1)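 MIC90 was taken as the lowest concentration that inhibited 90% of pathogen growth after incubation, reported in μg/mL. Broth dilution followed the NCCLS reference standards: M27-A for yeasts and the proposed standard for conidium-forming filamentous fungi. Fluconazole was the reference drug.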
# [6] = system: Candida parapsilosis; test: Antifungal activity against Candida parapsilosis by NCCLS broth microdilution method; method in brief: as §1
# [7] = system: Aspergillus niger; test: Antifungal activity against Aspergillus niger by NCCLS broth microdilution method; method in brief: as §1
# [8] = system: Cryptococcus neoformans; test: Antifungal activity against Cryptococcus neoformans by NCCLS broth microdilution method; method in brief: as §1
# [9] = Bacillus subtilis, read-out: MIC90
# [10] = Staphylococcus aureus, read-out: MIC90
# [11] = Klebsiella pneumoniae, read-out: MIC90
# [12] = Pseudomonas aeruginosa, read-out: MIC90
# [13] = Candida albicans, read-out: MIC90
# [14] = Lodderomyces parapsilosis, read-out: MIC90
# [15] = Aspergillus niger, read-out: MIC90
# [16] = Cryptococcus neoformans, read-out: MIC90
Compound,MIC90 [1] [µg/mL],MIC90 [2] [µg/mL],MIC90 [3] [µg/mL],MIC90 [4] [µg/mL],MIC90 [5] [µg/mL],MIC90 [6] [µg/mL],MIC90 [7] [µg/mL],MIC90 [8] [µg/mL],"MIC90 [1, 9] [µg/mL]","MIC90 [2, 10] [µg/mL]","MIC90 [3, 11] [µg/mL]","MIC90 [4, 12] [µg/mL]","MIC90 [5, 13] [µg/mL]","MIC90 [6, 14] [µg/mL]","MIC90 [7, 15] [µg/mL]","MIC90 [8, 16] [µg/mL]"
CO/N=C1\C2CCCC1(C)C(c1cccc(OC)c1)NC2c1cccc(OC)c1 (centres undefined),,,,,,,,,64,32,128,> 128,> 128,64,> 128,128
CC12CCCC(/C1=N\O)C(c1ccccc1Br)NC2c1ccccc1Br (centres undefined),,,,,,,,,128,64,128,> 128,64,64,128,> 128
CC12CCCC(/C1=N\O)C(c1ccc(F)cc1)NC2c1ccc(F)cc1 (centres undefined),,,,,,,,,64,16,32,64,16,32,64,32
Cc1ccc(C2NC(c3ccc(C)cc3)C3(C)CCCC2/C3=N\O)cc1 (centres undefined),,,,,,,,,128,128,> 128,> 128,128,> 128,64,128
CO/N=C1\C2CCCC1(C)C(c1ccc(Cl)cc1)NC2c1ccc(Cl)cc1 (centres undefined),,,,,,,,,64,32,16,64,16,16,8,8
CC12CCCC(/C1=N\O)C(c1ccc(Cl)cc1)NC2c1ccc(Cl)cc1 (centres undefined),,,,,,,,,> 128,64,16,> 128,32,64,64,32
CO/N=C1\C2CCCC1(C)C(c1ccc(C)cc1)NC2c1ccc(C)cc1 (centres undefined),,,,,,,,,32,64,64,128,128,> 128,32,64
CC12CCCC(/C1=N\O)C(c1cccc(F)c1)NC2c1cccc(F)c1 (centres undefined),,,,,,,,,128,64,32,128,32,64,128,> 128
CC12CCCC(/C1=N\O)C(c1ccccc1Cl)NC2c1ccccc1Cl (centres undefined),,,,,,,,,64,8,16,32,64,8,16,8
CC12CCCC(/C1=N\O)C(c1ccc(Br)cc1)NC2c1ccc(Br)cc1 (centres undefined),,,,,,,,,> 128,64,> 128,> 128,> 128,> 128,128,128
CO/N=C1\C2CCCC1(C)C(c1ccc(OC)cc1)NC2c1ccc(OC)cc1 (centres undefined),,,,,,,,,64,16,64,128,64,128,128,> 128
COc1ccc(C2NC(c3ccc(OC)cc3)C3(C)CCCC2/C3=N\O)cc1 (centres undefined),,,,,,,,,128,32,64,> 128,128,> 128,128,> 128
COc1cccc(C2NC(c3cccc(OC)c3)C3(C)CCCC2/C3=N\O)c1 (centres undefined),,,,,,,,,128,128,> 128,> 128,> 128,> 128,> 128,128
CC12CCCC(/C1=N\O)C(c1cccc(Cl)c1)NC2c1cccc(Cl)c1 (centres undefined),,,,,,,,,> 128,64,64,> 128,64,64,> 128,128
CO/N=C1\C2CCCC1(C)C(c1cccc(Cl)c1)NC2c1cccc(Cl)c1 (centres undefined),,,,,,,,,128,64,32,64,32,32,128,64

# Second part, the compound after the results:
MIC90 [1] [µg/mL],MIC90 [2] [µg/mL],MIC90 [3] [µg/mL],MIC90 [4] [µg/mL],MIC90 [5] [µg/mL],MIC90 [6] [µg/mL],MIC90 [7] [µg/mL],MIC90 [8] [µg/mL],"MIC90 [1, 9] [µg/mL]","MIC90 [2, 10] [µg/mL]","MIC90 [3, 11] [µg/mL]","MIC90 [4, 12] [µg/mL]","MIC90 [5, 13] [µg/mL]","MIC90 [6, 14] [µg/mL]","MIC90 [7, 15] [µg/mL]","MIC90 [8, 16] [µg/mL]",Compound
32,8,16,16,4,4,2,2,,,,,,,,,CON=C1C2CC(C)CC1C(c1ccccc1Cl)NC2c1ccccc1Cl (stereo in doubt; 58b)
,,,,,,,,64,64,64,128,64,32,32,128,CO/N=C1\C2CCCC1(C)C(c1ccccc1Br)NC2c1ccccc1Br (centres undefined)
,,,,,,,,64,32,32,128,16,8,32,32,CON=C1C2CC(C)CC1C(c1cccc(Cl)c1)NC2c1cccc(Cl)c1 (centres undefined)
64,16,32,>128,4,16,32,64,,,,,,,,,CC1CC2C(=NO)C(C1)C(c1ccccc1Cl)NC2c1ccccc1Cl (stereo in doubt; 52b)
8,16,16,32,2,2,2,4,,,,,,,,,CON=C1C2CC(C)CC1C(c1ccccc1F)NC2c1ccccc1F (stereo in doubt; 55b)
,,,,,,,,16,4,8,16,16,64,16,8,CON=C1C2CC(C)CC1C(c1ccc(F)cc1)NC2c1ccc(F)cc1 (centres undefined)
,,,,,,,,32,8,16,32,8,8,64,64,CC12CCCC(/C1=N\O)C(c1ccccc1F)NC2c1ccccc1F (centres undefined)
,,,,,,,,16,4,4,8,4,8,16,8,CO/N=C1\C2CCCC1(C)C(c1ccccc1F)NC2c1ccccc1F (centres undefined)
,,,,,,,,32,32,16,32,64,64,32,64,CC1CC2C(=NO)C(C1)C(c1ccc(Cl)cc1)NC2c1ccc(Cl)cc1 (centres undefined)
,,,,,,,,64,8,32,64,32,64,64,32,CC1CC2C(=NO)C(C1)C(c1ccc(F)cc1)NC2c1ccc(F)cc1 (centres undefined)
32,32,64,64,8,16,16,32,,,,,,,,,CON=C1C2CC(C)CC1C(c1cccc(F)c1)NC2c1cccc(F)c1 (stereo in doubt; 56b)
,,,,,,,,32,32,32,64,64,64,128,128,CO/N=C1\C2CCCC1(C)C(c1ccccc1OC)NC2c1ccccc1OC (centres undefined)
,,,32,16,,> 128,,32,16,32,,,32,,32,CC1CC2C(=NO)C(C1)C(c1ccccc1Cl)NC2c1ccccc1Cl (stereo in doubt; 52a)
,,,,,,,,32,4,8,8,32,4,16,4,CO/N=C1\C2CCCC1(C)C(c1ccccc1Cl)NC2c1ccccc1Cl (centres undefined)
,,,,,,,,32,32,128,128,64,128,64,128,CO/N=C1\C2CCCC1(C)C(c1ccccc1C)NC2c1ccccc1C (centres undefined)
32,32,64,128,16,32,4,16,,,,,,,,,CC1CC2C(=NO)C(C1)C(c1ccccc1F)NC2c1ccccc1F (stereo in doubt; 49b)
,,,,32,,64,,16,16,64,64,,32,,64,CON=C1C2CC(C)CC1C(c1cccc(F)c1)NC2c1cccc(F)c1 (stereo in doubt; 56a)
,,,,,,,,128,32,32,64,128,64,64,> 128,CC1CC2C(=NO)C(C1)C(c1cccc(F)c1)NC2c1cccc(F)c1 (stereo in doubt; 50a)
